This is an account of results in ChEMBL document CHEMBL1177801, “Structure-based design and synthesis of pyrrole derivatives as MEK inhibitors” (Bioorg Med Chem Lett, 2010).

For series [1], the target named is Dual specificity mitogen-activated protein kinase kinase 1 (Homo sapiens, UniProt Q02750). In words: Inhibition of MEK1 by cascade assay method. The method, boiled down: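 Cascade format, compounds serially diluted in DMSO, then in 50 mM HEPES pH 7.3, 10 mM NaCl, 10 mM MgCl2, 0.01% Brij35, 1 mM DTT. Reaction started with 1 nM MEK1 and 400 µM ATP (also run at 10 µM). Product read by IMAP fluorescence polarization. IC50 fitted with standard models.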

For the next series, the system named is COLO 205. Put plainly: Cytotoxicity against human COLO205 cells expressing b-Raf V600E mutant after 72 hrs by MTS assay. Format: functional, cell-based. Conditions: COLO 205, 72 h. The method, boiled down:
(§1)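 Human BRAF(V600E) line seeded at 3000–10,000 cells per 96 well, allowed 16 h at 37 °C in humidified 5% CO2. Then exposed 72 h to an eleven-point compound dilution in duplicate. NADH measured by MTS tetrazolium conversion, read at OD 490 nm. EC50 taken from compound concentration vs total NADH.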

In a further series the test system is A-375. Put plainly: Cytotoxicity against human A375 cells expressing b-Raf V600E mutant after 72 hrs by MTS assay. The format is functional, cell-based. The following applies: A-375, 72 h. In short, it runs like this: as §1
A general note: Tetrazolium dyes change colour on reduction, which living cells bring about.

Series [2] in a line: Half life in human liver microsomes. Format: ADME, Microsome. In general terms: Liver microsomes are a subcellular fraction often used to study metabolism.
The nature of series [3]: Half life in rat liver microsomes. Format: ADME, Microsome.
Series [4] in a line: Clearance in rat at 1 mg/kg, iv and 5 mg/kg, po. Format: ADME, organism-based. The following applies: in vivo.
The nature of series [5]: Volume of distribution at steady state in rat at 1 mg/kg, iv and 5 mg/kg, po. Format: ADME, organism-based. The following applies: in vivo, read-out: Vdss.
Series [6] is described as follows: Mean residence time in rat at 1 mg/kg, iv. The following applies: in vivo. Set-up: dose 1 mg/kg, route intravenous. The format is ADME, organism-based.
Series [7] is described as follows: Mean residence time in rat at 5 mg/kg, po. The format is ADME, organism-based. The following applies: in vivo. Set-up: dose 5 mg/kg, route oral.
A short description of series [8]: Oral bioavailability in rat at 5 mg/kg. The format is ADME, organism-based. The following applies: in vivo.
Series [9] has as its target Tyrosine-protein kinase ABL1 (Homo sapiens) (UniProt P00519). Put plainly: Inhibition of Abl1 at 10 uM.
In series [10] the target is RAC-gamma serine/threonine-protein kinase (Homo sapiens) (UniProt Q9Y243). Put plainly: Inhibition of AKT3 at 10 uM.
Series [11] deals with RAF proto-oncogene serine/threonine-protein kinase (Homo sapiens) (UniProt P04049). Put plainly: Inhibition of c-RAF at 10 uM.
Series [12] concerns the target Calcium/calmodulin-dependent protein kinase type 1D (Homo sapiens) (UniProt Q8IU85). Put plainly: Inhibition of CamK1delta at 10 uM.
Series [13] deals with Cyclin-dependent kinase 2/cyclin A (Homo sapiens) (UniProt P24941+P20248+P78396). Put plainly: Inhibition of CDK2/cyclinA at 10 uM. The format is protein-complex assay.
Series [14] has as its target Hepatocyte growth factor receptor (Homo sapiens) (UniProt P08581). Put plainly: Inhibition of c-Met at 10 uM.
In series [15] the target is Proto-oncogene tyrosine-protein kinase Src (Homo sapiens) (UniProt P12931). Put plainly: Inhibition of c-SRC at 10 uM.
Series [16] addresses Epidermal growth factor receptor (Homo sapiens) (UniProt P00533). In words: Inhibition of EGFR at 10 uM.
The target in series [17] is Glycogen synthase kinase-3 beta (Homo sapiens) (UniProt P49841). Put plainly: Inhibition of GSK3-beta at 10 uM.
Series [18] addresses Insulin receptor (Homo sapiens) (UniProt P06213). In words: Inhibition of insulin receptor at 10 uM.
Series [19] has as its target T1, Tyrosine-protein kinase JAK3 (Homo sapiens) (UniProt P52333).
T1 sequence (whole entry): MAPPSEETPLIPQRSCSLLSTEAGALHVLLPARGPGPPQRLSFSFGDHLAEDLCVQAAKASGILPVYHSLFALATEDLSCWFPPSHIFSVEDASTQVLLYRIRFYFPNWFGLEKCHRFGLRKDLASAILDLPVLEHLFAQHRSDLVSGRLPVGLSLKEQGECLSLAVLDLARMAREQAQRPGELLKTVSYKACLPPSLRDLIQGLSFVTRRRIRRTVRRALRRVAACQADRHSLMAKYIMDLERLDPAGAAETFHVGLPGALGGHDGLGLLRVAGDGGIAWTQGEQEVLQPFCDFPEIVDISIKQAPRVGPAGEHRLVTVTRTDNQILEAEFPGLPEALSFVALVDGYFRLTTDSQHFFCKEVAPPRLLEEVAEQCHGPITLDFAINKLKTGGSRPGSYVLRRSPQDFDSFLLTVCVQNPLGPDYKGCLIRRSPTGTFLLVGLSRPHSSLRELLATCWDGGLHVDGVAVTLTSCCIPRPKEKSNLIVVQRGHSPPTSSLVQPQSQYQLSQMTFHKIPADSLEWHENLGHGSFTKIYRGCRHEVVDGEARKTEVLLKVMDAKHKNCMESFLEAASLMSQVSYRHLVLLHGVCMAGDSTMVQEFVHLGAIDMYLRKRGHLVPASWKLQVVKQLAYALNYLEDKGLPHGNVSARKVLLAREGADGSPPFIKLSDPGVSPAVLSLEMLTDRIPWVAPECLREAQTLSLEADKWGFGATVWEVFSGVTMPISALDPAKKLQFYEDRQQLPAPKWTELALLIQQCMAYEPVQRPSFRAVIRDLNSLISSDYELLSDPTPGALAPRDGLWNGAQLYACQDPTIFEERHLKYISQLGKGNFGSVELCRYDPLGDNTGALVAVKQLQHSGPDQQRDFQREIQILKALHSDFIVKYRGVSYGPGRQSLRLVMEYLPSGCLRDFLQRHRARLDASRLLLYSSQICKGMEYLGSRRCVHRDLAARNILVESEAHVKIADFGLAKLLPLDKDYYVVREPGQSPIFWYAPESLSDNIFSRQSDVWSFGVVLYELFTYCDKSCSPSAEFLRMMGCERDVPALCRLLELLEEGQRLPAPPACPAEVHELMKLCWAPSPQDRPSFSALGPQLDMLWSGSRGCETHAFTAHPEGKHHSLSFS
In words: Inhibition of JAK3 at 10 uM.

Series [20] deals with Mitogen-activated protein kinase 14 (Homo sapiens) (UniProt Q16539). In words: Inhibition of P38alpha at 10 uM.
Series [21] concerns the target Platelet-derived growth factor receptor beta (Homo sapiens) (UniProt P09619). Put plainly: Inhibition of PDGFRbeta at 10 uM.
Series [22] deals with Protein kinase C alpha type (Homo sapiens) (UniProt P17252). In words: Inhibition of PKCalpha at 10 uM.
The target of series [23] is Serine/threonine-protein kinase PLK3 (Homo sapiens) (UniProt Q9H4B4). Put plainly: Inhibition of PLK3 at 10 uM.
Series [24] concerns the target Tyrosine-protein kinase SYK (Homo sapiens) (UniProt P43405). Put plainly: Inhibition of Syk at 10 uM.
Series [25] addresses Angiopoietin-1 receptor (Homo sapiens) (UniProt Q02763). Put plainly: Inhibition of Tie2 at 10 uM.
Series [26] addresses 3-phosphoinositide-dependent protein kinase 1 (PDPK1) (Homo sapiens) (UniProt O15530). In words: Inhibition of PDK1 at 10 uM.

The source made the active and inactive calls.

Dual specificity mitogen-activated protein kinase kinase 1, sequence (Q02750 whole entry): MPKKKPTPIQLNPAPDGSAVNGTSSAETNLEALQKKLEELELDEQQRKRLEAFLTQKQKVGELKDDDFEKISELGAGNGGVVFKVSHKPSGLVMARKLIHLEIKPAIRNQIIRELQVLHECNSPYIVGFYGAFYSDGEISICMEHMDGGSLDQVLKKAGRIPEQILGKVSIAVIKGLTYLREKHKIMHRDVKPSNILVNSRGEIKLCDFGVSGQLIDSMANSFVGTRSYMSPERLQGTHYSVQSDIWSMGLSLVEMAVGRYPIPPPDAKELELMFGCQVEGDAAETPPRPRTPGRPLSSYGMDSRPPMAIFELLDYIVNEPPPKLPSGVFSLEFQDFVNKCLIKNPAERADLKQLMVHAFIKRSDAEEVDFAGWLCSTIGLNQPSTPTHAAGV
Tyrosine-protein kinase ABL1 (Homo sapiens), sequence (P00519 whole entry): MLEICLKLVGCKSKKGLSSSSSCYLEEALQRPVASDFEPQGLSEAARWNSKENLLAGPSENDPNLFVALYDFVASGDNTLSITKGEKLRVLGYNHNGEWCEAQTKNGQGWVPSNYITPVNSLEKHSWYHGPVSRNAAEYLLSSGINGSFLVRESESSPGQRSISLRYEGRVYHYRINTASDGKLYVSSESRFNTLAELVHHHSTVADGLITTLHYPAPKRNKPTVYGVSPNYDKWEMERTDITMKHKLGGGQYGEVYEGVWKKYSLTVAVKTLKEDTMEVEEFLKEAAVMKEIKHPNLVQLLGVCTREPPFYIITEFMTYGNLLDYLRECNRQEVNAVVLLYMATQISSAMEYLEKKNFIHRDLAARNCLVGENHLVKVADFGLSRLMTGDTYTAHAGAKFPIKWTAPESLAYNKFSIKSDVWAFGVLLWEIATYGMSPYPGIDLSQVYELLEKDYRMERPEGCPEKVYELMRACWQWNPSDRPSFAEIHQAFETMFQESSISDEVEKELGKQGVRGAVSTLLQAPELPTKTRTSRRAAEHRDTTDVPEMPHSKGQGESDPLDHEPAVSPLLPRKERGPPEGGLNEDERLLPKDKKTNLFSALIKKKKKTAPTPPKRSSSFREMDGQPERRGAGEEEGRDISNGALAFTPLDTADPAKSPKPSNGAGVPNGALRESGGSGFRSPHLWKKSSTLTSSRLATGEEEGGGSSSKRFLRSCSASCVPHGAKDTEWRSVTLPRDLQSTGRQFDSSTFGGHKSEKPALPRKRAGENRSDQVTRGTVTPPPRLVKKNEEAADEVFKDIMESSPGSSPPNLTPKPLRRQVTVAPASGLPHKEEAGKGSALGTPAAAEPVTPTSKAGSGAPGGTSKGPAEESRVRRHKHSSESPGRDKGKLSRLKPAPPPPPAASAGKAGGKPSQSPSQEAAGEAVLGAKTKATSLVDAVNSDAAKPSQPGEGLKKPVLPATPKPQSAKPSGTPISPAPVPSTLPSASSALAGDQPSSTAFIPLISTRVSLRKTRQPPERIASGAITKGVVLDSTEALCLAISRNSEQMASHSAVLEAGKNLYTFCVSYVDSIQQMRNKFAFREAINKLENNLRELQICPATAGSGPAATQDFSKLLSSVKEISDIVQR
Platelet-derived growth factor receptor beta (Homo sapiens), sequence (P09619 whole entry): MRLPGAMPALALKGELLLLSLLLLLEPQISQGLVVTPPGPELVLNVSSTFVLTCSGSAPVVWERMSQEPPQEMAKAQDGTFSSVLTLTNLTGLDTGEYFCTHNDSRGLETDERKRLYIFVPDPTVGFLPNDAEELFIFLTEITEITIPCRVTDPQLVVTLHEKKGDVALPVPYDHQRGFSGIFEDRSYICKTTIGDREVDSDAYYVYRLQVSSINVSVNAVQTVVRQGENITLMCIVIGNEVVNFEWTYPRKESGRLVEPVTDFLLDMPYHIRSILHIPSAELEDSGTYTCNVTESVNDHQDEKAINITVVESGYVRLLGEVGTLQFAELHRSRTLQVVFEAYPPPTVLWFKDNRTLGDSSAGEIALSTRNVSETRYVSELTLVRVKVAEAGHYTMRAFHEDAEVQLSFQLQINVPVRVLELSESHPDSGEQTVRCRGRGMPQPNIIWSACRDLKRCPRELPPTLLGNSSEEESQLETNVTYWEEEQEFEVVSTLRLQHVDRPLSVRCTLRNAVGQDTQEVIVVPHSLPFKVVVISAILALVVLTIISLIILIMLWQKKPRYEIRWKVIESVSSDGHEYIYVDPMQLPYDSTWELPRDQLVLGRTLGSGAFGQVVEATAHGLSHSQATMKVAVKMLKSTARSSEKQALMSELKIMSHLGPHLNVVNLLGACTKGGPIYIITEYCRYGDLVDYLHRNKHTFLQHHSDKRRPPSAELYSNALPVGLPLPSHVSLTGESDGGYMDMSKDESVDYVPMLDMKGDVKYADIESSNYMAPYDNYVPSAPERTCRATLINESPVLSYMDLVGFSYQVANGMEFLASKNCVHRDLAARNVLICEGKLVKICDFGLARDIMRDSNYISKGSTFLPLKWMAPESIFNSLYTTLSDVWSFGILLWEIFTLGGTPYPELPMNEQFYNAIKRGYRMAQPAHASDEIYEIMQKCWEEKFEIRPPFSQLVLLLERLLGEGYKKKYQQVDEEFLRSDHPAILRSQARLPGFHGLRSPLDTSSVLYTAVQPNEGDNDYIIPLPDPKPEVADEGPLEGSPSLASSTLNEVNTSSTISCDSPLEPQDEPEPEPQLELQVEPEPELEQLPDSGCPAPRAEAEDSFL
Epidermal growth factor receptor (Homo sapiens), sequence (P00533 whole entry): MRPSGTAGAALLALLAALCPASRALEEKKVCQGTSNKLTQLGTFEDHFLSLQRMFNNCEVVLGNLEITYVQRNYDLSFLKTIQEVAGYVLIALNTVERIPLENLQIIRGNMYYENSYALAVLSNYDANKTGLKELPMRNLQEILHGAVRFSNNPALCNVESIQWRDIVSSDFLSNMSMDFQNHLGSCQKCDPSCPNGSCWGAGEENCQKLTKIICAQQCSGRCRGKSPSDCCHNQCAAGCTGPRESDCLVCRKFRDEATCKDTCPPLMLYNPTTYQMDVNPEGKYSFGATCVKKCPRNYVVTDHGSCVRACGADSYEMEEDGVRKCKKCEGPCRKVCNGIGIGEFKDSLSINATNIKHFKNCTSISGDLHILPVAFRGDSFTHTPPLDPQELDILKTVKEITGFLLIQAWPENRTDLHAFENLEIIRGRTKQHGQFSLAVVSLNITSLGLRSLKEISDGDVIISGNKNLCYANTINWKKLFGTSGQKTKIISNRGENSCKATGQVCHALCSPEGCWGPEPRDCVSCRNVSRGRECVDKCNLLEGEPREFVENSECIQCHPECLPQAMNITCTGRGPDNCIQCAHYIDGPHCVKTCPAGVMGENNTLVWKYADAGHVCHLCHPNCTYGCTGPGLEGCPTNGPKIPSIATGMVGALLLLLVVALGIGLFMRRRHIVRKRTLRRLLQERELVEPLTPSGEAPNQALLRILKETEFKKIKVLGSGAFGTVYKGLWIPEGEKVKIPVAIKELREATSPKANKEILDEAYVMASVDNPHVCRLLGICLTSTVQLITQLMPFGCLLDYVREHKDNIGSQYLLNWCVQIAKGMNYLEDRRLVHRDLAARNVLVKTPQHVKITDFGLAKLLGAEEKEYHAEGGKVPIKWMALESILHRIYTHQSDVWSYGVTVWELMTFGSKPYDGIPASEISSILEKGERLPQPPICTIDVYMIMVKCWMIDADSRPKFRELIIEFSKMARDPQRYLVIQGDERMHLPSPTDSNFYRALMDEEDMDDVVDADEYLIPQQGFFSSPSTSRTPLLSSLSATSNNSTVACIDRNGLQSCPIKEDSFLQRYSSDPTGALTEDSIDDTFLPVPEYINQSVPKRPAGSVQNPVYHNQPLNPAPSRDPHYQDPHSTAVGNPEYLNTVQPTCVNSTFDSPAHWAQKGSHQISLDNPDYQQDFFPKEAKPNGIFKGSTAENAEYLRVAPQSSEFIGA
Calcium/calmodulin-dependent protein kinase type 1D (Homo sapiens), sequence (Q8IU85 whole entry, looked up): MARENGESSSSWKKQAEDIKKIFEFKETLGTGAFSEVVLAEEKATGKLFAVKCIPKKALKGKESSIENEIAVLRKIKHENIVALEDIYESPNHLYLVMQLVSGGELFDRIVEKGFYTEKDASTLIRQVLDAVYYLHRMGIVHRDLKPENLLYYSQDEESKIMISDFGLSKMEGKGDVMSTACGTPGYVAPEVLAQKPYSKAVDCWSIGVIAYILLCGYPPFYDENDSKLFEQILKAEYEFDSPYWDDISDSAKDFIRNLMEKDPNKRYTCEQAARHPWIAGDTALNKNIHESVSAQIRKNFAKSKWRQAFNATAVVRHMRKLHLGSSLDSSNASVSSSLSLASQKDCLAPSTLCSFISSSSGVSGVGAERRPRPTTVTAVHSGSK

Regarding `CC(=O)c1c(Cl)c(C(=O)NOC[C@H](O)CO)c(Nc2ccc(I)cc2F)n1C`, the IC50 (usually the concentration that gives 50% inhibition) in series [1] is 32 nM. For the same molecule, the EC50 – broadly, the concentration that produces a half-maximal response – in the series with COLO 205 was found to be 23 nM; in the series on A-375 it was 46 nM. For the same molecule, the half-life (commonly the time needed for the level to fall by half in the phase considered) in series [2] was determined as 52 min; in [3], 23 min. The same molecule returned a clearance in series [4] of 7.1 mL/min/kg. Moreover, the Vd in [5] turned out to be 0.361 L/kg. Besides, the MRT (as a rule, a mean duration of stay, worked out from the concentration-time curve) in series [6] is 51 min; in [7], 4.1 h. For the same molecule, in series [8], the bioavailability (commonly dose-corrected exposure relative to a reference, in per cent) stood at 40%.

`CC(=O)c1cc(C(=O)NOC[C@H](O)CO)c(Nc2ccc(I)cc2F)n1C` showed an IC50 in series [1] of 20 nM. Also, the EC50 with COLO 205 was 33 nM; in the series on A-375 it was 36 nM. The half-life in series [2] is above 200 min; in [3], 29 min. This molecule also gave a clearance in series [4] of 48 mL/min/kg. Further, in series [5], the Vd came to 2.1 L/kg. For the same molecule, the MRT in series [6] was found to be 43.2 min; in [7], 7.4 h. This molecule displayed a bioavailability in series [8] of 19%.

For the molecule `CC(=O)c1cc(C(=O)NOCCO)c(Nc2ccc(I)cc2F)n1C`, the EC50 in the series with COLO 205 came to 12 nM; in the series with A-375, 14 nM. The half-life was 36 min in [2] and 14 min in series [3]. Also, the Vd in series [5] is 2.9 L/kg. The results for the MRT in series [6] and in series [7] were 55.8 min and 6.4 h, respectively. The molecule further came in with a bioavailability in series [8] of 46%.

Consider `CC(=O)c1cc(C(=O)N2CC(O)C2)c(Nc2ccc(I)cc2F)n1C`, for which half-maximal inhibition in [1] (IC50) was put at 30 nM. Also, the EC50 was 32 nM in the series with COLO 205 and 97 nM in the series with A-375. Further, the half-life was determined as 15 min in [2] and 13 min in [3]. Besides, the inhibition result in series [9], in [10], in series [11], in series [12], in series [13] and in [14] was “inactive” in each case. In addition, the inhibition entry in series [15], in series [16], in series [17], in series [18], in [19] and in series [20] was “inactive” in each case. In addition, the inhibition result in series [21], in [22], in series [23], in series [24], in series [25] and in [26] was “inactive” each time.
